Measured values taken from ChEMBL document CHEMBL1955825, “1,3-Phenylene bis(ketoacid) derivatives as inhibitors of Escherichia coli dihydrodipicolinate synthase” (Bioorg Med Chem, 2012).

Key:
Escherichia coli [1] = test: Inhibition of Escherichia coli DHDPS-catalyzed condensation of pyruvate and aspartate semi-aldehyde at 5 mM measured after 1 min by UV-spectrophotometric analysis
Method in brief: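 E. coli DHDPS in 200 mM HEPES pH 8.0 was pre-incubated 1 min with inhibitor (from 100% DMSO; final 5 mM), with a DMSO-only control. Activity was then read by the coupled DHDPR assay, following NADPH oxidation at 340 nm at 30 °C. The result is % inhibition relative to the control.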

Escherichia coli [2] = test: Inhibition of Escherichia coli DHDPS-catalyzed condensation of pyruvate and aspartate semi-aldehyde at 50 mM after 60 mins by UV-spectrophotometric analysis
[3] = (§1) Inhibition of Escherichia coli DHDPS-catalyzed condensation of pyruvate and aspartate semi-aldehyde by UV-spectrophotometric analysis; details: read-out: Ki(app)
Method in brief: (§2)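 Time-dependent assay: DHDPS in HEPES pH 8.0 (raised to 500 mM for the acidic inhibitor) was pre-incubated with inhibitor at 0.5–25 mM. Aliquots were serially diluted before adding to substrates, and residual rate was measured by DHDPR/NADPH coupling at 340 nm at 30 °C. Decay curves of v_t/v_0 were fitted per Copeland. Ki app came from a y-intercept isotherm midpoint, and Ki* app from k_obs versus [I].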

Escherichia coli [4] = test: as §1; details: TDE = time-dependent effect; method in brief: as §2

| Compound | inhibition (Escherichia coli [1]) | inhibition (Escherichia coli [2]) | Ki [3] | inhibition (Escherichia coli [4]) |
| --- | --- | --- | --- | --- |
| O=C(O)/C(=N\O)c1cccc(/C(=N/O)C(=O)O)c1 | 23% | 34% |  |  |
| COC(=O)C(=O)c1cccc(C(=O)C(=O)OC)c1O | 10% |  | 40 µM | tde |
| O=C(O)C(=O)c1cccc(C(=O)C(=O)O)c1 | 49% |  | 2960 µM |  |
| COC(=O)/C(=N\O)c1cccc(/C(=N/O)C(=O)OC)c1 | 15% |  | 330 µM |  |
| O=C(O)C(=O)c1cccc(C(=O)C(=O)O)c1O | 10% |  | 290 µM | tde |
| COC(=O)C(=O)c1cccc(C(=O)C(=O)OC)c1 | 2% |  |  |  |
